The record followed here is ChEMBL document CHEMBL4049418, “6-OH-Phenanthroquinolizidine Alkaloid and Its Derivatives Exert Potent Anticancer Activity by Delaying S Phase Progression” (J Med Chem, 2017).

Activity calls are given as the source filed them. The calls are words filed in the database; no cut-off is given here.

Usually IC50 stands for the concentration needed to halve the response being measured. As usually defined, the GI50 is the concentration at which growth is held to half of that of the control.

Data set [1] can be described thus: Antiproliferative activity against human MRC9 cells assessed as reduction in viability after 72 hrs by SRB assay. Particulars: MRC9, 72 h. The format is cell-based. Put shortly: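 Cells seeded and dosed in triplicate for 72 h. Suspension lines (HL-60, K-562, K562/ADR, HL-60/MX2) were read by MTT: 5 mg/mL MTT stock added, 4 h at 37 °C, formazan dissolved in 10% SDS/5% isobutanol/10 mM HCl, A570. Adherent lines were read by SRB: fixed with cold 10% TCA, stained with 0.4% SRB in 1% acetic acid, A540. IC50 from four-parameter logistic fit; mean of ≥3 independent experiments.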
A general note: Sulforhodamine B stains cellular protein and so reports cell mass.

Data set [2] is described as follows: Selectivity ratio of IC50 for human MRC9 cells to IC50 for human A549 cells. Put shortly: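 SRB assay: A549 (F-12, 10% FBS) and MRC-5/MRC-9 (EMEM, 10% FBS) treated in triplicate 72 h, fixed with ice-cold 10% TCA, stained with 0.4% SRB in 1% acetic acid, absorbance 540 nm; IC₅₀ by four-parameter logistic fit, mean of ≥3 independent experiments.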
A short description of data set [3]: Cytotoxicity against Sprague-Dawley rat primary neuronal cells assessed as reduction in cell viability after 24 hrs by MTT assay. It counts as cell-based.
The subject of data set [4] is Bel-7402. Kind of data set: Cell cycle arrest in human Bel7402 cells assessed as delay in progression of S-phase to G2-phase at 1 to 3 nM pre-treated with aphidicolin for 16 hrs followed by compound addition measured after 4 hrs by propidium iodide staining-based flow cytometric method. The format is functional. A digest of the protocol: (§1)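 Exponentially growing cells synchronized in early S phase with 0.2 μg/mL aphidicolin for 16 h. Cells released into fresh medium with or without compound for set times. Ethanol-fixed, stained with PI/RNase, and cell cycle distribution read by flow cytometry. Representative of three independent experiments.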
In general terms: Flow cytometry measures light scatter and fluorescence of single cells or particles in a stream.

Data set [5] relates to Bel-7402. Put plainly: Cell cycle arrest in human Bel7402 cells assessed as delay in progression of S-phase to G2-phase at 10 nM pre-treated with aphidicolin for 16 hrs followed by compound addition measured up to 24 hrs by propidium iodide staining-based flow cytometric method. It counts as functional. A digest of the protocol: as §1
The subject of the next data set is SMMC-7721. Put plainly: Cell cycle arrest in human SMMC7721 cells assessed as delay in progression of S-phase to G2-phase at 1 to 10 nM pre-treated with aphidicolin for 16 hrs followed by compound addition measured after 24 hrs by propidium iodide staining-based flow cytometric method. The format is functional. A digest of the protocol:
as §1

Data set [6] has as its system Bel-7402. Put plainly: Induction of apoptosis in human Bel7402 cells assessed as early apoptotic cells at 1 nM after 72 hrs by Annexin V/propidium iodide staining based flow cytometric analysis (reference value: 3.66%). The format is functional. A digest of the protocol: (§2)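 BEL-7402 cells (3 × 10⁵ per well, 6-well plates) exposed for 72 h. Harvested, PBS-washed, resuspended in cold binding buffer with annexin V–FITC and PI, and stained 15 min in the dark at room temperature. Early apoptotic, late apoptotic and necrotic fractions quantified by flow cytometry.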

Data set [7] concerns Bel-7402. Put plainly: Induction of apoptosis in human Bel7402 cells assessed as late apoptotic cells at 1 nM after 72 hrs by Annexin V/propidium iodide staining based flow cytometric analysis (reference value: 3.6%). The format is functional. Put shortly: as §2
Data set [8] has as its system Bel-7402. Kind of data set: Induction of apoptosis in human Bel7402 cells assessed as necrotic cells at 1 nM after 72 hrs by Annexin V/propidium iodide staining based flow cytometric analysis (reference value: 0.38%). It counts as functional.
Data set [9] relates to Bel-7402. Kind of data set: Induction of apoptosis in human Bel7402 cells assessed as viable cells at 10 nM after 72 hrs by Annexin V/propidium iodide staining based flow cytometric analysis (reference value: 92.4%). Particulars: Bel-7402, 72 h, read-out: Activity. The format is functional.
The test system of data set [10] is Bel-7402. Kind of data set: Induction of apoptosis in human Bel7402 cells assessed as late apoptotic cells at 10 nM after 72 hrs by Annexin V/propidium iodide staining based flow cytometric analysis (reference value: 3.6%). The format is functional. A digest of the protocol: as §2
The test system of data set [11] is K562/Adr. Put plainly: Effect on P-gp expression in human K562/ADR cells up to 100 nM after 24 hrs by Western blot analysis. It counts as functional, cell-based. (In general: A western blot detects proteins with antibodies after separation by electrophoresis.)
The next data set deals with KB. Put plainly: Cell cycle arrest in human KB/VCR cells assessed as delay in progression of S-phase to G2-phase at 10 nM pre-treated with aphidicolin for 16 hrs followed by compound addition measured up to 12 hrs by propidium iodide staining-based flow cytometric method. It counts as functional. Put shortly:
as §1

The subject of another data set is K562. Kind of data set: Cell cycle arrest in human K562 cells assessed as delay in progression of S-phase to G2-phase at 1 to 10 nM pre-treated with aphidicolin for 16 hrs followed by compound addition measured up to 24 hrs by propidium iodide staining-based flow cytometric method. It counts as functional.
Data set [12] relates to K562/Adr. Kind of data set: Cell cycle arrest in human K562/ADR cells assessed as delay in progression of S-phase to G2-phase at 1 to 10 nM pre-treated with aphidicolin for 16 hrs followed by compound addition measured up to 24 hrs by propidium iodide staining-based flow cytometric method. The format is functional.
The test system of data set [13] is Bel-7402. Kind of data set: Inhibition of DNA synthesis in human Bel7402 cells assessed as BrdU incorporation at 1 uM preincubated for 1 hr followed by BrdU addition for 30 mins by FITC/propidium iodide staining based flow cytometry (reference value: 35.5%). It counts as functional. Also noted: scale not given: the % may be the effect or the level left. Put shortly: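 BEL-7402 cells (3 × 10⁵ per well) exposed to compounds 1 h, then labeled with 10 μM BrdU for 30 min; trypsinized, fixed in 70% ethanol at −20 °C ≥1 h, 2 N HCl 20 min, neutralized with 0.1 M borate, stained with anti-BrdU-FITC plus PI 30 min; BrdU-positive cells quantified by flow cytometry; three independent experiments, mean + SD.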

The test system of data set [14] is Bel-7402. Kind of data set: Induction of DNA damage in human Bel7402 cells assessed as increase in CHK1 phosphorylation at Ser345 residue at 0.1 to 10 uM after 1 hr by Western blot analysis. It counts as functional, cell-based. A digest of the protocol: (§3)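 BEL-7402 cells (1.5 × 10⁵ per well, 12-well plates) exposed to compounds for 1 h. Phospho-Chk1 Ser345, phospho-Chk2 Thr68 and γH2AX detected by Western blot. Camptothecin at 1 μM served as the DNA-damage reference.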

In data set [15] the test system is Bel-7402. Put plainly: Induction of DNA damage in human Bel7402 cells assessed as increase in CHK2 phosphorylation at Thr68 residue at 0.1 to 10 uM after 1 hr by Western blot analysis. The format is functional, cell-based. A digest of the protocol: as §3
In data set [16] the test system is Bel-7402. Put plainly: Induction of apoptosis in human Bel7402 cells assessed as viable cells at 1 uM after 72 hrs by Annexin V/propidium iodide staining based flow cytometric analysis (reference value: 92.4%). The format is functional. Particulars: Bel-7402, 72 h, read-out: Activity.
For data set [17], the system named is Bel-7402. Kind of data set: Induction of apoptosis in human Bel7402 cells assessed as early apoptotic cells at 1 uM after 72 hrs by Annexin V/propidium iodide staining based flow cytometric analysis (reference value: 3.66%). The format is functional. Put shortly:
as §2

Data set [18] has as its system Bel-7402. Kind of data set: Induction of apoptosis in human Bel7402 cells assessed as necrotic cells at 1 uM after 72 hrs by Annexin V/propidium iodide staining based flow cytometric analysis (reference value: 0.38%). The format is functional.
Data set [19] relates to Bel-7402. Put plainly: Induction of apoptosis in human Bel7402 cells assessed as late apoptotic cells at 10 uM after 72 hrs by Annexin V/propidium iodide staining based flow cytometric analysis (reference value: 3.6%). The format is functional. Put shortly:
as §2

Data set [20] is described as follows: Growth inhibition of human KB-MDR cells after 8 days by methylene blue-staining based spectrophotometry. As to conditions: 192 h. It counts as functional.
A short description of data set [21]: Growth inhibition of human KB-7d cells after 8 days by methylene blue-staining based spectrophotometry. It counts as functional. As to conditions: KB7D, 192 h.
Data set [22] can be described thus: Growth inhibition of human KB-HU-R cells after 8 days by methylene blue-staining based spectrophotometry. It counts as functional. Particulars: 192 h.

With `COc1cc2c3c(c4ccc(O)cc4c2cc1OC)CN1CCCC[C@@H]1C3`, the IC50 in data set [1] was 2.2 nM. The “Ratio IC50” value in data set [2] is recorded as 3 - 4. Also, the “inhibition (INH)” value in [3] is recorded as “Dose-dependent effect”. In addition, the outcome with Bel-7402 [4], with Bel-7402 [5], in the data set on SMMC-7721, with KB, with K562 and with K562/Adr [12] was Active. The Activity was found to be 3.11% with Bel-7402 [6], 2.11% in the data set with Bel-7402 [7], 0.39% with Bel-7402 [8] and 14.2% in the data set on Bel-7402 [10]. For the same compound, in the data set with Bel-7402 [9], the viability at 0.01 µM came to 81%. Also, the result in the data set with K562/Adr [11] was inactive.
As for `COc1cc2c3c(c4cc(OC)c(OC)cc4c2cc1OC)[C@H](O)[C@@H]1CCCN1C3`, the Activity was 8.01% with Bel-7402 [13], 2.56% in the data set on Bel-7402 [17], 0.81% in the data set with Bel-7402 [18] and 11.5% with Bel-7402 [19]. Besides, the result with Bel-7402 [14] and in the data set with Bel-7402 [15] was inactive. In addition, the viability at 1 µM in the data set on Bel-7402 [16] came to 94.7%. For the same compound, the GI50 in data set [20], in data set [21] and in data set [22] was 30 nM each time.
